# Results taken from ChEMBL document CHEMBL3272240, “[1-deaminopenicillamine,4-valine]-8-D-arginine-vasopressin, a highly potent inhibitor of the vasopressor response to arginine-vasopressin” (J Med Chem, 1977).
# Calls of active or inactive are those of the source. The rule behind the calls is not given here. Starred links: 1 amine or outer side, 2 acyl side, 3 side chain; linkers in the order of their positions; H or OH if unused. Positions of bridges follow the written chain, without caps; N, C: chain ends. Non-standard residues stand in square brackets, D forms with d. Residues, ends and D or L forms follow the SMILES beside them. X2 = CCC(CC)(CC(=O)[*:1])S[*:2]; X1 = CC(C)(CC(=O)[*:1])S[*:2]; Mpa = O=C(O)CCS
# Columns and labels:
# [1] = system: Rattus norvegicus; assay: Antidiuretic activity in Brattleboro rat hereditary hypothalamic diabetes insipidus model at 100 ug/kg, sc measured over 1.7 hrs; assay type: functional, organism-based; conditions: Urine
# Summary of the method: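 Single subcutaneous injection into Brattleboro rats with hereditary hypothalamic diabetes insipidus. The value recorded is the duration, in hours, for which diuresis was inhibited (antidiuresis) after dosing.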
# [2] = system: Rattus norvegicus; assay: Antivasopressor activity in iv dosed phenoxybenzamine-treated rat assessed as inhibition of lysine-vasopressin-induced vasopressor response; assay type: functional, organism-based; conditions: read-out: pA2 (converted)
# Summary of the method: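 Urethane-anesthetized, phenoxybenzamine-treated rats as in the standard rat vasopressor assay. The antagonist was given iv immediately before iv injection of agonist standard, with LVP as agonist. pA2 is the −log molar antagonist concentration halving the effect of a doubled agonist dose. Peptide was assumed uniformly distributed in blood volume. pA2 was computed per assay group and reported as mean ± SE.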
# [3] = Antioxytocic activity in Sherman albino rat uterus assessed as inhibition of oxytocin-induced contraction; assay type: functional, tissue-based
# Summary of the method: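 Isolated rat uterus in magnesium-free van Dyke-Hastings solution. The antagonist was added to the bath immediately before injection of agonist (USP Posterior Pituitary Reference Standard). pA2 was calculated per Schild as the −log molar antagonist concentration reducing the response to 2X units of agonist to that of X units. A pA2 was computed per assay group and reported as mean ± SE.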
# [4] = system: Rattus norvegicus; assay: Antidiuretic antagonist activity in sc dosed Brattleboro rat hereditary hypothalamic diabetes insipidus model; assay type: functional, organism-based; conditions: Urine
# [5] = system: Rattus norvegicus; assay: Antivasopressor activity in phenoxybenzamine-treated rat assessed as inhibition of arginine-vasopressin-induced vasopressor response at 10 ug/kg, iv measured for >= 2.5 hrs; assay type: functional, organism-based
# Summary of the method: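 Rats received a single iv injection of 10 μg/kg antagonist. Vasopressor responses to AVP challenges of 10-40 mU/kg (about 25-100 ng/kg) were then followed. The duration of inhibition was recorded as an average period.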
# [6] = species on record: Rattus norvegicus; assay: Antivasopressor activity in phenoxybenzamine-treated rat assessed as inhibition of norepinephrine-induced vasopressor response; assay type: functional, organism-based
# [7] = system: Rattus norvegicus; assay: Antidiuretic activity in sc dosed Brattleboro rat hereditary hypothalamic diabetes insipidus model measured over 6 hrs; assay type: functional, Urine
# Summary of the method: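 Brattleboro rats with hereditary hypothalamic diabetes insipidus received a single sc injection of 100 ng/kg. Inhibition of diuresis was followed over time to record its duration.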
# [8] = species on record: Rattus norvegicus; assay: Antivasopressor activity in phenoxybenzamine-treated rat assessed as inhibition of angiotensin 2-induced vasopressor response; assay type: functional, organism-based
# [9] = system: Rattus norvegicus; assay: Antidiuretic activity in sc dosed Brattleboro rat hereditary hypothalamic diabetes insipidus model; assay type: functional, organism-based; conditions: Urine
# [10] = system: Rattus norvegicus; assay: Ratio of dPVDAVP to compound for antidiuretic activity in sc dosed Brattleboro rat hereditary hypothalamic diabetes insipidus model
# [11] = Oxytocic activity in Sherman albino rat uterus assessed as contraction; assay type: functional
smiles,measurement,setting,value
N=C(N)NCCC[C@H](NC(=O)[C@@H]1CCCN1C(=O)[C@@H]1CSSC[C@H](N)C(=O)N[C@@H](Cc2ccc(O)cc2)C(=O)N[C@@H](Cc2ccccc2)C(=O)N[C@@H](CCC(N)=O)C(=O)N[C@@H](CC(N)=O)C(=O)N1)C(=O)NCC(N)=O,Activity,[1],Active
CCC1(CC)CC(=O)N[C@@H](Cc2ccc(O)cc2)C(=O)N[C@@H](Cc2ccccc2)C(=O)N[C@@H](CCC(N)=O)C(=O)N[C@@H](CC(N)=O)C(=O)N[C@H](C(=O)N2CCC[C@H]2C(=O)N[C@@H](CCCCN)C(=O)NCC(N)=O)CSS1 (YFQNCPKG-NH2; linker N-5 via X2),Kb,[2],70.8 nM
same,pA2,[3],6.84
CC(C)[C@@H]1NC(=O)[C@H](Cc2ccccc2)NC(=O)[C@H](Cc2ccc(O)cc2)NC(=O)CC(C)(C)SSC[C@@H](C(=O)N2CCC[C@H]2C(=O)N[C@H](CCCNC(=N)N)C(=O)NCC(N)=O)NC(=O)[C@H](CC(N)=O)NC1=O (YFVNCP[dR]G-NH2; linker N-5 via X1),Activity,[4],inactive
same,inhibition,[5],Active
same,inhibition,[6],inactive
same,Activity,[7],123 U/mg
same,inhibition,[8],inactive
same,Activity,[9],Active
same,pA2,[3],7.23
CC(C)[C@@H]1NC(=O)[C@H](Cc2ccccc2)NC(=O)[C@H](Cc2ccc(O)cc2)NC(=O)CCSSC[C@@H](C(=O)N2CCC[C@H]2C(=O)N[C@H](CCCNC(=N)N)C(=O)NCC(N)=O)NC(=O)[C@H](CC(N)=O)NC1=O ([Mpa]YFVNCP[dR]G-NH2; disulfide 1-6),Ratio,[10],10
same,Activity,[7],1230 U/mg
same,Activity,[11],8 U/mg
